High-throughput results from PubChem.
Statin myotox sup: suppressors of statin myotoxicity in C2C12 myotubes, primary screen, cell-based, single point, plate reader. C2C12 myotubes + simvastatin, ATP luminescence, 48 h; scaled: DMSO 0, geranylgeraniol control 100. rescue of ATP level, % at 7.49 µM. actives 0.78% (n = 330,000);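 active = mean ATP rescue above about 67%, or every replicate alone reaching that limit, limit read from the data, passing the limit was not always enough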;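 also: myotubes were challenged with 10 µM simvastatin during compound exposure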
SUMO Mot1 rescue: yeast Mot1-301 growth rescue at high temperature, primary screen, SUMOylation pathway inhibitor project, S. cerevisiae, ATP luminescence, 38.5C; AID 2716, 2010; actives 1% (n = 320,000); growth rescue, % at 18.8 µM; S. cerevisiae Mot1-301 growth rescue; percent above DMSO median, 100 means doubled;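 active = every valid replicate shows activation above 250% relative to neutral control wells; inactive = the rest, any valid replicate at or below 250%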
Cneo AK release: Cryptococcus neoformans cell lysis inducers, primary screen, AK release luminescence, single concentration; C. neoformans lysis, adenylate kinase release luminescence, 4 h; normalised: neutral wells 0, clomiphene wells 100; lysis activity, % at 15 µM; actives 0.2% (n = 360,000); AID 651654, 2012;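 active = mean lysis activity across replicates of at least 80%, whatever share of replicates individually reach that level; inactive = mean lysis activity below 80%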
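Test system: log-phase Cryptococcus neoformans yeast cells; Quantity: yeast cell density of 5 × 10^6 cells/mL; Buffer or medium: YPD; Doses: single compound concentration per well; Timing: 4 h at 37 °C static, read 1 h later; Measured by: AK luminescence; Read-out basis: lysis from increased AK signal; Control set: Clomiphene as positive control.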
Mot1 SUMO dose: growth restoration of Mot1-301 yeast on galactose, dose response, SUMO pathway inhibitor project, whole organism, S. cerevisiae, ATP luminescence, cherry-picked samples; shares compounds with SUMO Mot1 rescue; S. cerevisiae Mot1-301 galactose growth, 24 h; -100 = growth of slx-deleted rescue strain; growth activity, percent, % at 42 µM; 2,300 tested, under 10 active;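 active = Signal drops as the depositor expects, and the fitted half-maximal dose is no more than ten times the top valid tested dose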;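 also: more negative values mean stronger growth rescue toward the control strain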
Numbers stand for hits; i = inactive; nt = no result shown; + = active, no number. Hits are enriched below; roughly 1.5% of the tested compounds scored in any of these assays.

SMILES	Statin myotox sup	SUMO Mot1 rescue	Cneo AK release	Mot1 SUMO dose
CC(C)NC(=O)Nc1ccc2c(c1)C(=O)N([C@@H](C)CO)C[C@H](C)[C@H](CN(C)C(=O)c1ccncc1)OCCCC[C@@H](C)O2	nt	nt	i	nt
COc1cc(NC(=O)C2CCCC2)c(OC)cc1Cl	i	i	i	nt
Cc1cc(C)c2c(C)[nH]nc2n1	nt	i	i	nt
CC(C)c1ccc(-c2cc(C(=O)N3CCOCC3)c3cc(Br)ccc3n2)cc1	i	614.2	i	i
O=C(C[C@H]1CC[C@@H](NC(=O)CN2CCOCC2)[C@H](CO)O1)NC1CCCCC1	i	nt	i	nt
CC(C)NC(=O)N(C)C[C@H]1Oc2cc(C#Cc3cccc(F)c3)ccc2S(=O)(=O)N([C@H](C)CO)C[C@H]1C	i	nt	i	nt
Nc1cc[n+](CC(=O)Nc2ccccc2)cc1	nt	798.9	nt	i
Cc1cccc(N(Cc2ccccc2)C(=O)CSC(C)C(=O)Nc2cc(C)on2)c1 (configuration not stated)	i	554.5	i	i
CCc1c(C)nc2cc(-c3cc(OC)cc(OC)c3)nn2c1N1CCCC1	i	i	i	nt
CCCN(C)C[C@@H]1Oc2ncc(C#Cc3ccccc3OC)cc2C(=O)N([C@H](C)CO)C[C@@H]1C	i	nt	i	nt
S=C(NCCc1ccccc1)NCc1cccc(Cl)c1	i	i	i	nt
CC(=O)N(C)C[C@H]1Oc2cc(-c3cccc(C#N)c3)ccc2S(=O)(=O)N([C@@H](C)CO)C[C@H]1C	i	nt	i	nt
O=C([C@H]1[C@H](CO)[C@H]2Cn3c(ccc(-c4ccncc4)c3=O)[C@H]2N1CCC(F)(F)F)N1CCCCC1	i	nt	i	nt
COc1cccc(C#Cc2cnc3c(c2)C(=O)N([C@@H](C)CO)C[C@@H](C)[C@H](CN(C)C(=O)C2CCOCC2)O3)c1	i	nt	i	nt
Nc1ccc(Oc2ccccc2-c2ccccc2)cc1	nt	446	i	i
CN1c2ccc(-c3ccccc3)cc2[C@H]2[C@H](CCN2S(=O)(=O)c2ccccc2F)[C@@H]1CO	i	nt	i	nt
CO[C@H]1CN(C)C(=O)c2ccc(NS(=O)(=O)c3ccccc3)cc2OC[C@@H](C)N(C)C[C@@H]1C	i	nt	nt	nt
O=S(=O)(N[C@H]1CC[C@H](CCn2cc(-c3ccccn3)nn2)O[C@@H]1CO)c1cccc(Cl)c1	i	nt	i	nt
COc1ccc(N2CCN(CC(=O)c3c[nH]c4ccccc34)CC2)cc1	nt	i	i	nt
CCCCC(=O)Nc1cc(OC)c(NC(=O)C2CCCCC2)cc1OC	i	711.2	i	i
O=C(NCC1CCCO1)c1nn2c(C(F)(F)F)cc(-c3cc(Br)cs3)nc2c1Br (configuration not stated)	i	472	i	i
COc1ccc(CCNC(=O)c2cc(-c3ccco3)on2)cc1OC	nt	566	i	i
CN1C(=O)c2cc(NC(=O)c3ccc(C#N)cc3)ccc2OC[C@H]2O[C@@H](CC(=O)NCc3ccc4c(c3)OCO4)CC[C@@H]21	i	nt	i	nt
Cc1cccc(NC(=O)C[n+]2ccccc2)c1	i	i	i	nt
Nc1nnc(CC(=O)N2CCCCC2)s1	i	396.4	i	i
SMILES	Statin myotox sup	SUMO Mot1 rescue	Cneo AK release	Mot1 SUMO dose
CC(C)C#Cc1cnc2c(c1)C(=O)N([C@H](C)CO)C[C@@H](C)[C@H](CN(C)C(=O)Cc1ccccn1)O2	i	nt	i	nt
C=CCn1cc(C(C)=O)c(=O)[nH]c1=O	nt	609.6	nt	i
C[C@H]1CCCCO[C@@H](CN(C)Cc2ccc(C(=O)O)cc2)[C@@H](C)CN([C@@H](C)CO)C(=O)c2cc(NC(=O)CCC(F)(F)F)ccc2O1	nt	nt	i	nt
O=C(COC(=O)Cc1ccc(F)cc1)NC1CCCCCC1	i	nt	nt	nt
CCCn1c(C)cc(/C=C(\C#N)C(=O)OCC(=O)NC(=O)NC(C)(C)C)c1C	nt	i	nt	nt
CC1=C(C(=O)Nc2ccccc2)C(c2ccccc2[N+](=O)[O-])NC(=O)N1 (configuration not stated)	i	+	i	i
COc1ccc(NC(=O)COc2cc(C)cc(C)c2)cc1S(=O)(=O)N1CCCCC1	i	530.0	i	i
CSCCc1nc(SCC(=O)Nc2nnc(C)s2)[nH]c1C	i	+	i	i
Cc1ccc(/C=C/C(=O)OCC(=O)N(CC(C)C)c2c(N)n(Cc3ccccc3)c(=O)[nH]c2=O)o1	i	811.6	i	i
COc1ccc(C2CC(=O)Nc3cc(OC)c(OC)cc32)cc1 (configuration not stated)	i	nt	i	nt
O=C1CCC(C(=O)OCc2ccccc2)N1 (configuration not stated)	i	i	i	nt
COc1ccccc1NC(=O)CN(c1ccc(C)cc1)S(=O)(=O)c1c(C)n[nH]c1C	nt	981.5	i	i
C[C@H](CO)N1C[C@H](C)[C@@H](CN(C)C(=O)NC2CCCCC2)Oc2ccc(NS(=O)(=O)c3ccc(F)cc3)cc2CC1=O	i	nt	i	nt
CO[C@H]1CN(C)C(=O)c2ccc(NC(=O)NC(C)C)cc2OC[C@@H](C)N(C(=O)CC2CC2)C[C@@H]1C	i	nt	i	nt
O=C(C[C@H]1CC[C@H](NC(=O)Nc2cccc(F)c2)[C@H](CO)O1)NCC1CC1	i	nt	i	nt
CCCN1C[C@@H](C)[C@@H](OC)CN(C)C(=O)c2ccc(NC(=O)CC)cc2OC[C@@H]1C	i	nt	nt	nt
CO[C@@H]1CN(C)C(=O)c2ccc(NC(=O)Nc3cc(F)ccc3F)cc2OC[C@@H](C)N(C(=O)c2cnccn2)C[C@H]1C	i	nt	i	nt
Cc1cc(C)c2c(=O)[nH]cnc2n1	nt	997.5	nt	i
CCCCCOc1ccc(Cl)cc1CN1CCOCC1	nt	i	nt	nt
COc1ccc(NC(=O)N(C)C[C@@H]2OCCCC[C@H](C)Oc3ccc(NC(=O)CCCN(C)C)cc3C(=O)N([C@@H](C)CO)C[C@H]2C)cc1	nt	nt	i	nt
C[C@@H]1CCCCO[C@H](CN(C)S(=O)(=O)c2ccc(F)cc2)[C@@H](C)CN([C@@H](C)CO)C(=O)c2cc(NC(=O)Cc3ccccc3)ccc2O1	i	nt	i	nt
CCCN1C(=O)c2[nH]nc(-c3cc(Cl)c(C)cc3O)c2C1c1ccc(O)c(OC)c1 (configuration not stated)	nt	571	nt	i
COc1ccc(OC)c(NC(=O)CN(c2ccc(C)cc2)S(=O)(=O)c2c(C)n[nH]c2C)c1	i	i	i	nt
NC(=O)c1cc(S(=O)(=O)NCc2ccc(F)cc2)cs1	i	i	i	nt
Cc1ccc(NC(=O)CN2CCN(CCN=CC3=C(O)CC(C)(C)CC3=O)CC2)cc1	nt	984.7	nt	i
CN(CC(=O)NCc1ccc(F)cc1)S(=O)(=O)c1cccc2nsnc12	i	i	i	nt
